# Only some compounds are listed: those with a hit (about 2.3% of all), similar ones and a draw of the others.
# TRPC4 block: TRPC4 (mouse) channel inhibition | B-score at 10 µM | AID 2247 | HEK293 TRPC4beta/mu-opioid, DAMGO-evoked Fluo4 calcium flux; active compounds read low | 300,000 tested, 0.39% active;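 active means B-score over 3 SD under the library average, no early fluorescence shift, positive overall ratio signal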
#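 Assay system: HEK293 cells with stable TRPC4beta plus mu-opioid receptor expression; Probe or stimulus: DAMGO in two steps, submaximal then maximal; Dosing: single-point compound dosing; Measured by: Fluo4 calcium-dye fluorescence, kinetic read; Read-out basis: B score from integrated Fluo4 fluorescence ratio.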
# TRPC4 PAM: TRPC4 (mouse) allosteric potentiation | HEK293 TRPC4beta/mu-opioid, DAMGO EC20, Fluo-4 Ca2+ flux; active compounds read high | B-score at 10 µM | 310,000 tested, 0.42% active;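 active means B-score of calcium response area above 5 SD of library B-scores, with initial fluorescence ratio within 5 SD of library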
# TRPC6 act: activates the mouse TRPC6 cation channel; 310,000 tested, 0.13% active; AID 2550; B-score at 10 µM; HEK293-TRPC6 membrane potential dye fluorescence; active compounds read high;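 active means B-score of the integrated fluorescence ratio above library mean plus 3 SD, and starting fluorescence ratio within library mean plus 5 SD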;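 further: higher score means more depolarization so channel activation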
# TRPC6 inhibitor: inhibitors of mouse TRPC6 channel; B-score at 10 µM; 310,000 tested, 1.1% active; HEK293-TRPC6, membrane potential dye, ACh-evoked depolarization; active compounds read low;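 active means B-score under library mean minus 3 SD, initial fluorescence not abnormally high, positive integrated signal ratio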;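 further: B-score derived from integrated fluorescence ratio over the kinetic read; more negative B-score means stronger inhibition of depolarization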
# TRPC4 agonist: TRPC4 (mouse) channel activation. B-score at 10 µM. 310,000 tested, 0.49% active. Q9QUQ5. HEK293 TRPC4beta/mu-opioid, Fluo4 calcium fluorescence; active compounds read high. AID 2237;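 active means B-score above 5 SD of library B-scores, and initial fluorescence ratio not above library mean plus 5 SD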;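 further: positive B-score marks a calcium rise read as TRPC4 activation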
#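 Technique: kinetic Fluo4 calcium fluorescence; Test system: TRPC4beta and mu-opioid receptor HEK293 stable cells; Measure: B-scored integrated calcium fluorescence ratio; Benchmarks: low control buffer alone, high control maximal DAMGO; Schedule: 45 min room-temperature Fluo4 loading, 110 s read.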
# A number is an active result; – = inactive; · = no result given.
SMILES,TRPC4 block,TRPC4 PAM,TRPC6 act,TRPC6 inhibitor,TRPC4 agonist
CCOC(=O)CSc1nc2c(sc(=S)n2-c2ccccc2OC)c(=O)n1Cc1ccco1,-5,–,–,-5.7,–
CC(C)c1ccc(S(=O)(=O)N2CCN(C(=O)C3CCCC3)CC2)cc1,–,–,–,–,–
CC(=O)Nc1ccc(CN2CCCC(C(=O)c3cccc(C(F)(F)F)c3)C2)cc1 (configuration not stated),–,–,–,–,88
NS(=O)(=O)c1ccc(NC(=O)CN2CCCN(S(=O)(=O)c3ccc(F)cc3)CC2)cc1,–,–,–,–,–
CCn1c2ccccc2c2cc(/C=N/NC(=O)c3cc(O)cc(O)c3)ccc21,-6,–,–,–,–
CC(C)c1[nH]nc2c1C(C1C=CCCC1)C(C#N)=C(N)O2 (configuration not stated),–,21,–,–,–
CCCn1ncc(CN2CCC(n3nccc3NC(=O)CCc3ccccc3)CC2)c1C,–,–,–,–,100
CCOC(=O)c1cnc2c(OC)cccc2c1N1CCN(c2ccccc2OC)CC1,–,–,–,–,–
CC(C)NCC(O)COCCOc1ccc(C(C)(C)C)cc1 (configuration not stated),-5,–,–,–,–
O=c1[nH]c(=S)[nH]c2sccc12,–,–,–,–,–
COCCn1c(SCC(=O)Nc2ccc(S(=O)(=O)N3CCOCC3)cc2)nc2ccccc21,–,31,–,–,–
COc1cc(CNCCCN2CCOCC2)cc(Br)c1OCc1ccc(Cl)cc1,-6,–,–,–,–
CCOc1cc(/C=N/Nc2nc(-c3cccs3)c(NC(C)=O)s2)ccc1O,–,–,–,–,–
COc1cc(NC(=O)CCN2CCN(C/C=C/c3ccccc3)CC2)cc(OC)c1,–,10,–,–,73
CCOC(=O)C1CCCN(S(=O)(=O)c2ccc(Cl)nc2)C1 (configuration not stated),–,–,–,–,–
Cc1cc(N2CCN(C)CC2)nc2ccc(NC(=O)CCC(=O)NCCCOC(C)C)cc12,–,–,–,–,–
COc1cc(/C=C2\C(=N)N3N=C(S(C)(=O)=O)SC3=NC2=O)ccc1OC(=O)c1cccs1,-7,–,–,–,–
CCOCc1cn(CC(=O)c2ccc([N+](=O)[O-])cc2)c(C)nc1=N,–,–,–,–,–
CN(Cc1ccccc1)C(=O)c1cn(C)c2ccc(S(=O)(=O)N3CCCC3)cc2c1=O,–,12,–,–,–
CC1CC(C)CN(CCC(=O)Nc2ccc(Br)cc2)C1 (configuration not stated),–,–,–,–,44
COc1ccc(C(C(=O)NC2CCCC2)N(Cc2cccnc2)C(=O)c2snc(C(N)=O)c2N)cc1OC (configuration not stated),–,–,–,–,–
CCOC(=O)C1CCCN(C(=O)CN2C(=O)/C(=C/c3ccc(OC)cc3)Oc3ccccc32)C1 (configuration not stated),–,–,–,–,–
CCOC(=O)c1cccc(NC(=S)NCc2ccc(C)cc2)c1,–,–,–,–,–
Cc1ccnc(NS(=O)(=O)c2ccc(CC(C)C)cc2)c1,–,13,–,–,–
N#C/C(C(=O)Nc1ccc(Cl)cc1)=C(/S)Nc1ccccc1,–,–,–,–,–
SMILES,TRPC4 block,TRPC4 PAM,TRPC6 act,TRPC6 inhibitor,TRPC4 agonist
CCCSc1cc(N)cc([N+](=O)[O-])c1,-5,–,–,–,–
COc1ccc(C2/C(=C(/O)c3ccccc3)C(=O)C(=O)N2CCO)cc1 (configuration not stated),–,–,–,–,–
O=C(N/C(=C\c1ccccc1)C(=O)N1CCOCC1)c1cccc(Br)c1,–,–,–,–,–
COc1ccc(/C(C)=N/NC2=NCCN2)cc1Cl,–,–,–,–,–
CCN1CCN(c2ccc(S(=O)(=O)N3CCCCC3)cc2NC(=O)c2ccc(OC(F)F)cc2)CC1,–,–,–,–,–
COc1ccc(C(=O)C2CCCN(Cc3c(O)cccc3OC)C2)cc1OC (configuration not stated),–,–,–,–,–
CCCNc1nc2ccccc2n2c(C)nnc12,-6,–,–,–,–
O=C(CCCSc1nc2ccccc2[nH]1)NC(c1ccccc1)c1ccccc1,–,–,–,–,–
CC(C)(c1ccccc1)c1ccc(OCC(O)CNC2CCN(Cc3ccccc3)CC2)cc1 (configuration not stated),–,–,–,–,92
C/C(=N\N1CCN(C)CC1)c1ccc(Cl)c(Cl)c1,–,15,–,–,–
CCOC(=O)CSc1nc2ccccc2c(=O)n1CC1CCCC1,-9,–,–,–,–
CCOc1cc(C(=O)N/N=C\c2cn(CC)nc2C)cc(OCC)c1OCC,–,–,–,–,–
CCOc1cc(/C=C2/C(=O)ON=C2C)cc(Br)c1O,–,–,–,–,–
CC1=C(C#N)c2nc(N)c(C#N)c(C)c2/C1=C\c1ccc(C)cc1,–,–,–,-6.42,–
CCn1c2ccc(C)cc2c2nnc(SCCN3CCOCC3)nc21,–,–,–,–,–
COC(=O)[C@@]12CCCN1[C@H](c1ccc(-c3ccccc3)cc1)[C@H]1C(=O)N(C)C(=O)[C@H]12,–,–,–,–,–
O=C(Nc1cccc(Cl)c1)N1CCN(C/C=C/c2ccccc2)CC1,–,26,–,–,–
Cc1nnc(C)n1N,–,–,–,–,–
CC(C)c1ccc(C2=NN(c3ccccc3)C(=O)CC2)cc1,–,11,–,–,–
Cc1ccc2nc(/N=C(\N)NC(=O)NC3CCCCC3)nc(C)c2c1,–,–,–,–,55
COc1cc(C)c(S(=O)(=O)N2CCN(C)CC2)cc1C,–,–,–,–,–
Cc1ccnc(NC(=O)CCC(=O)N(CC(=O)NC2CCCCC2)Cc2cccs2)c1,–,–,–,–,–
COc1ccc(C(=O)C2CCCN(Cc3ccc4nonc4c3)C2)c(OC)c1 (configuration not stated),-6,–,–,–,–
CN(C)c1ccc(-c2nc3ccccc3n2C)cc1,–,–,–,–,46
Cn1nc(C(=O)Nc2ccc(S(=O)(=O)Nc3ncccn3)cc2)ccc1=O,–,–,–,–,–
SMILES,TRPC4 block,TRPC4 PAM,TRPC6 act,TRPC6 inhibitor,TRPC4 agonist
O=C(CCNC(=O)c1ccccc1Cl)Nc1ccccc1N1CCCC1,–,–,–,–,–
COC(=O)c1ccccc1NC(=O)NC1CC1,–,–,–,–,–
CC(C)c1ccc(-n2c(-c3ccccc3)c[n+]3c2CCc2ccccc2-3)cc1,–,–,–,–,–
O=C(Oc1coc(CSc2ncccn2)cc1=O)c1ccccc1[N+](=O)[O-],–,–,–,–,–
CC(C)Cc1cc(C(=O)N2CCC(N3CCC(C(=O)NC4CC4)CC3)CC2)n[nH]1,–,–,–,–,–
Cc1ccc(SCCCCN2CCNCC2)cc1,–,13,–,–,–
CCn1c(SCC(=O)c2cc(C)n(CC3CCCO3)c2C)nc2ccccc21 (configuration not stated),-7,–,–,–,200
